Bioassay records from PubChem.
TMEM16A inh: inhibitors of mouse TMEM16A calcium-activated chloride channel; Q8BHY3; HEK293 TMEM16A/YFP iodide influx fluorescence, ionomycin; normalized B-score (activity score, 25-100; higher = stronger inhibition) at 10 µM; 1.2% of 310,000 active;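 active means ratio plate-corrected score three or more library SD toward inhibition, starting fluorescence score within five deviations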;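 further: score derived from kinetic fluorescence span divided by baseline fluorescence per well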
TMEM16A act: mouse TMEM16A channel activation, primary screen. Q8BHY3. HEK293 TMEM16A/YFP-H148Q/I152L, iodide quench fluorescence; hits give low values. B-score at 10 µM. 0.3% of 340,000 active. AID 623877;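 active means fluorescence-ratio B-score plate-corrected deviation score at least 3 library SD below zero, with starting fluorescence score within 5 deviations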;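 further: channel opened by trigger with iodide after compound preincubation; score built on the fluorescence ratio of max minus min over baseline; more negative score means more quench and so TMEM16A activation or potentiation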
MT1-MMP act inh: inhibitors of human MT1-MMP activation; P50281; GFP/RFP ratio change, % at 20 µM; 0.061% of 360,000 active; AID 651647; HT1080 RFP-PRO-GFP cells, GFP/RFP ratio fluorescence, overnight; percent of plate control window, DMSO zero;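 active means GFP/RFP ratio change of at least 30% with cell ATP level not reduced by more than half and red fluorescence within 50% of control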
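Assay system: RFP-PRO-GFP reporter HT1080 cells; read-out basis: GFP/RFP fluorescence ratio; benchmarks: DMSO wells and RFP-L50D-GFP cells; doses: 20 µM single dose, 1% DMSO; schedule: overnight cell settling, then overnight compound exposure, 37 °C, 5% CO2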
DAGLB inh: diacylglycerol lipase beta (human) inhibition | AID 504411 | Q8NCG7 | 0.059% of 340,000 active | inhibition, % at 5.17 µM | HEK293T DAGLB membrane lysate, EnzChek fluorogenic substrate; in the data active means inhibition above about 34%;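 further: 0% = enzyme with vehicle and 100% = wells lacking enzyme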
TMEM16A reconf: reconfirmed blocker of mouse TMEM16A calcium-activated chloride channel; 39% of 2,300 active; inhibition, % at 10 µM; shares compounds with TMEM16A inh; AID 652189; HEK293 TMEM16A/YFP-H148Q, iodide quench fluorescence; ionomycin added to raise cell calcium;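 active means mean duplicate percent inhibition, scaled so buffer wells are 0 and the reference blocker 100, over three buffer SD above buffer mean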
HEK293 Ca mobil: calcium mobilization counter-screen hit for TMEM16A inhibitor series; shares compounds with TMEM16A inh; TMEM16A/YFP HEK293, Fluo4 calcium mobilization; calcium response (% of ionomycin), % at 10 µM; 2% of 2,300 active;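 active means duplicate-averaged calcium signal over 20% of the ionomycin maximum, relative to buffer baseline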;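 further: each well's signal is peak minus trough fluorescence divided by its pre-addition baseline; 0% = buffer wells and 100% = ionomycin wells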
Parental YFP cnt: counter-screen for TMEM16A inhibitors: effect in parental YFP-HEK293 cells; YFP ratio F(max-min)/F0 at 10 µM; shares compounds with TMEM16A inh; 2,300 tested, under 10 active; iodide YFP quench, ionomycin;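 active means yellow fluorescent protein signal ratio exceeding the buffer control mean by over 5 SD of those controls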;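 further: ratio is mean of duplicate wells from kinetic YFP trace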
ClC-1 rat inh: blocks the rat ClC-1 voltage-dependent chloride channel. CHO ClC-1-YFP, iodide influx fluorescence quench; iodide control reads 0, buffer control 100. ratio percent, % at 10 µM. 2,300 tested, under 10 active. shares compounds with TMEM16A inh. AID 652236;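 active means duplicate-mean ratio percent above the mean of iodide-only control wells, which defines zero, plus 5 of their SD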;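 further: higher percent means stronger block of ClC-1 iodide influx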
Target sequence (P35524 whole entry, looked up): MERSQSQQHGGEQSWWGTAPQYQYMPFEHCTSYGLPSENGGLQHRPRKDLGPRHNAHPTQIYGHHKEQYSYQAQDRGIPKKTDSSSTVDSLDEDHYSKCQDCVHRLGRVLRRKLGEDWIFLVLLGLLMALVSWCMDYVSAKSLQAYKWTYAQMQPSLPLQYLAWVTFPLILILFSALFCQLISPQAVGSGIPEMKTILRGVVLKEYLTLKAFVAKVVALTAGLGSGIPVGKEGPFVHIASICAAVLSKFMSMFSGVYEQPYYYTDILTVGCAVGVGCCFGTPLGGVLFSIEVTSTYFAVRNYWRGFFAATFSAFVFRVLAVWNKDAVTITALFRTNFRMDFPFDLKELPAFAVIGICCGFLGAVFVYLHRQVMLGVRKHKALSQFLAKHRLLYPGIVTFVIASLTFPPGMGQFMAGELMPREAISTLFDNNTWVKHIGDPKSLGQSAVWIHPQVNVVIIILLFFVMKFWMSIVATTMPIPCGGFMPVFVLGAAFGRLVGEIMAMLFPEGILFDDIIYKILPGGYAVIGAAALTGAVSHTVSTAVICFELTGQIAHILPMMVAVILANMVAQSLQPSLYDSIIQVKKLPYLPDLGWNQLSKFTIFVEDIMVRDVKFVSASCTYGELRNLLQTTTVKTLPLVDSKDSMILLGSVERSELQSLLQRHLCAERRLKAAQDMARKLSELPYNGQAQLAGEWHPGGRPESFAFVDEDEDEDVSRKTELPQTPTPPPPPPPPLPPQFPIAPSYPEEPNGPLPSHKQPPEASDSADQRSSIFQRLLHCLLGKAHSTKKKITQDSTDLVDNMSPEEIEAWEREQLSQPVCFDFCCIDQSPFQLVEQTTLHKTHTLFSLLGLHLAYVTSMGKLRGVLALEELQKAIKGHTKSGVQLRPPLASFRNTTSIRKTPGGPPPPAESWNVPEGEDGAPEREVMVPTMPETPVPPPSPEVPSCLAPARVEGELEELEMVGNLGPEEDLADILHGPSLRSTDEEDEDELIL
Numbers without * were called inactive; i = inactive; · = not tested or not shown. The list is not random: actives were taken first. Their share in the collection is about 1.3%.

SMILES	TMEM16A inh	TMEM16A act	MT1-MMP act inh	DAGLB inh	TMEM16A reconf	HEK293 Ca mobil	Parental YFP cnt	ClC-1 rat inh
O=C(Nc1nc(-c2nc3ccccc3s2)cs1)c1ccco1	i	i	4.2	-7.6	·	·	·	·
O=C(c1ccccc1)c1ccc2cc(O)ccc2c1	25*	i	0.5	-3.8	i	i	-1.05	-1.5
COc1ccc(OC)c(/C=C2/Sc3ccccc3C2=O)c1	i	i	-2.2	-36.5	i	i	-1.11	5.5
Cc1cc(C2(c3ccc(O)c(C)c3)C(=O)Nc3ccccc32)ccc1O	100*	i	-7.6	-1.2	i	i	-1.21	-27.0
CC1CCN(C(=O)c2[nH]cnc2C(=O)N[C@@H](CCCCNC(=O)OC(C)(C)C)C(=O)OC(C)(C)C)CC1	100*	i	7.3	0.7	i	i	-1.24	-16.0
O=C(Nc1ccc(Cc2nc3ccccc3s2)cc1)c1ccncc1	25*	i	3.9	1.7	17.0%*	i	-0.984	-11.5
CN(c1ccccc1)C(c1ccc(F)cc1)c1nnnn1CC1CCCO1 (stereo not given)	i	i	-8.4	-3.0	·	·	·	·
CC(C)(C)n1cnc2cc(NS(=O)(=O)c3ccc(Br)cc3)ccc21	25*	i	-0.1	-1.7	i	i	-0.91	-10.5
COc1ccc(Nc2c(C3CC3)nc3nc(C)cc(C)n23)cc1	·	·	-0.2	·	·	·	·	·
O=C(Nc1ccc(Cl)cc1-c1nc2ccccc2s1)c1ccco1	i	i	-1.5	-2.4	i	i	-0.925	5.5
CCc1c(C)c(C#N)c2[nH]c3ccccc3n2c1=S	100*	i	-0.4	6.1	33.5%*	i	-0.853	-21.0
O=C(Nc1c(-c2ccc3c(c2)OCO3)[nH][nH]c1=O)c1ccccc1	·	·	3.0	·	·	·	·	·
CC1CCN(c2ncnc3c2cnn3-c2ccccc2)CC1	i	i	-3.0	-10.5	·	·	·	·
COc1ccc(CNc2ccc(-c3ccc(OC)cc3)nn2)cc1	100*	i	-0.6	-12.3	i	i	-0.537	-3.5
COc1ccc(NC(=O)Cc2ccc(Cl)c(Cl)c2)cn1	i	i	-0.4	2.7	·	·	·	·
Brc1ccc(-c2nc3c4ccccc4ccn3c2Cc2ccccc2)cc1	·	·	-9.2	-14.3	·	·	·	·
CCC(Oc1ccccc1)C(=O)Nc1nnc(C(F)(F)F)s1 (stereo not given)	100*	i	-1.7	2.2	20.0%*	i	-0.97	-19.5
COc1ccc(NC(=O)CN2CCN(c3ccc(F)cc3)CC2)cc1	i	i	0.1	-1.5	·	·	·	·
O=[N+]([O-])c1ccc(N2CCN(C(=S)NC3CCCCC3)CC2)cc1	25*	i	-1.8	1.4	i	i	-0.991	-21.0
O=C(c1ccc(Cl)cc1)C1CCCN(Cc2ccc(Oc3ncccn3)cc2)C1 (stereo not given)	i	i	-1.2	0.2	·	·	·	·
CC1=CC(=O)C2=C(C)CCC3C(C)C(=O)OC3C12 (stereo not given)	·	·	-0.9	·	·	·	·	·
O=C(CN1CCN(Cc2ccc(Cl)cc2)C1=O)NCc1cccs1	i	i	0.6	-1.9	i	i	-1.09	-3.5
COCCNC(=O)C1CCCN(C(=O)c2cc(-c3ccccc3)cs2)CC1 (stereo not given)	·	·	1.7	·	·	·	·	·
CC(C#N)(NC(=O)CN1CCN(S(=O)(=O)c2ccccc2C#N)CC1)C1CC1 (stereo not given)	·	i	-1.8	-0.4	·	·	·	·
COc1ccc2c(c1)CC/C(=C\Nc1ccc3c(c1)OCO3)C2=O	25*	i	11.6	-1.2	i	i	-0.838	4.5
SMILES	TMEM16A inh	TMEM16A act	MT1-MMP act inh	DAGLB inh	TMEM16A reconf	HEK293 Ca mobil	Parental YFP cnt	ClC-1 rat inh
CCOC(=O)c1c(NC(=O)CSc2nnc(C)c(=O)[nH]2)sc(C)c1-c1ccc(C)cc1	i	i	-5.7	22.4	·	·	·	·
O=C(NC1CC1)C1CCN(S(=O)(=O)c2ccc(Cl)c([N+](=O)[O-])c2)CC1	·	i	-5.0	2.6	·	·	·	·
CCN(CC)c1ccc2cc(S(=O)(=O)c3ccc(Cl)cc3)c(=O)oc2c1	i	i	-26.0	-8.2	i	i	-0.171	14.5
CCOC(=O)C1=CCN(S(=O)(=O)c2ccccc2Cl)C1c1cccc(Br)c1 (stereo not given)	·	·	-1.4	·	·	·	·	·
COc1ccccc1OC(=O)c1cc2ccccc2oc1=O	i	i	5.7	-0.9	·	·	·	·
CN(CCCC(=O)Nc1ccncc1)S(=O)(=O)c1ccc(Cl)cc1	100*	i	0.4	-0.6	i	i	-0.917	-23.0
O=C(O)CN(c1ccccc1F)S(=O)(=O)c1ccccc1	i	i	-1.1	0.8	i	i	-1.03	-7.5
CN1OC[C@@H]2CN[C@H](c3cccc(Oc4ccccc4)c3)C[C@@H]21	·	·	3.1	4.0	·	·	·	·
CN(c1ccccc1)S(=O)(=O)c1ccc(C(=O)Nc2nnc(-c3ccc(F)cc3)o2)cc1	100*	·	·	·	17.5%*	i	-1.02	-7.5
COc1ccc(C(=O)OCCc2ccc(O)cc2)cc1	25*	i	6.7	-7.3	i	i	-1.04	-4.5
CCC(C)NC(=O)C1CC(c2ccc(OC)cc2)=NO1 (stereo not given)	i	i	6.6	1.4	·	·	·	·
CSc1nc2ccc(NS(=O)(=O)c3ccc(Cl)s3)cc2s1	100*	i	0.3	-2.0	32.5%*	i	-0.896	-17.0
Cc1ccc(S(=O)(=O)N2C3CCCCC3O[C@H]2CC(=O)c2cccc3ccccc23)cc1 (stereo not given in full)	·	·	3.8	·	·	·	·	·
Cc1c(C(C)(C)C)s/c(=N/S(=O)(=O)c2ccccc2)n1C	100*	i	-2.5	1.3	i	i	-0.849	-14.5
CCCCN(C)c1c(C)nc2ccc(C(=O)Nc3cc(-c4ccccc4)ccc3OC)cn12	·	·	-2.8	·	·	·	·	·
CC(=O)c1cccc(Nc2ccc(C#N)cc2)c1	·	·	0.3	·	·	·	·	·
Cc1nc2ccccc2n1CC(O)COCC1CC=CCC1 (stereo not given)	100*	i	-2.0	0.5	i	i	-0.959	-13.5
